Assay results from ChEMBL document CHEMBL2062450, “New cytosine derivatives as inhibitors of DNA methylation” (Eur J Med Chem, 2012).
The source made the active and inactive calls. No cut-off for these calls is given here.

How the values were obtained:
[1] = target: T1, Orphan methyltransferase M.SssI (Spiroplasma monobiae, UniProt P15840); assay: Uncompetitive inhibition of Spiroplasma sp. MQ1 SssI methyltransferase using pUC18 as substrate measured for 10 mins by Cornish-Bowden's plot analysis
T1 sequence (P15840 whole entry): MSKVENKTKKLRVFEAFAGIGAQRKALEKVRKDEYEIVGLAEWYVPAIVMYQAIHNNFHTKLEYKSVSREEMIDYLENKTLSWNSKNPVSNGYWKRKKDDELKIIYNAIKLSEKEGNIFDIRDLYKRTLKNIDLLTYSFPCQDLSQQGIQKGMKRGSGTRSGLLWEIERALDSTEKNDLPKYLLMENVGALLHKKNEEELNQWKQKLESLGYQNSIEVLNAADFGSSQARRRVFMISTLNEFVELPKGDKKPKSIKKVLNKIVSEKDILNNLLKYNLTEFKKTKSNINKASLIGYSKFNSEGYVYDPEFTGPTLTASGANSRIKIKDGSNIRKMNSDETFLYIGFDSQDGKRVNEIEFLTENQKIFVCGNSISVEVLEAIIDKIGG
Method in brief: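 M.SssI reaction in 10 mM Tris-HCl pH 7.9 with 50 mM NaCl, 10 mM DTT, 2 mM [3H]CH3-SAM, 1 U enzyme and pUC18 (0.1, 0.5 or 1 µg). Run at 37 °C for 1–10 min to get V0. Ki' obtained by Cornish-Bowden method, plotting S/V against inhibitor concentration. Duplicates.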

[2] = target: T1, Orphan methyltransferase M.SssI; assay: Competitive inhibition of Spiroplasma sp. MQ1 SssI methyltransferase using pUC18 as substrate measured for 10 mins by Dixon plot analysis
Method in brief: (§1)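 M.SssI reaction in 10 mM Tris-HCl pH 7.9 with 50 mM NaCl, 10 mM DTT, 2 mM [3H]CH3-SAM, 1 U enzyme and pUC18 plasmid (0.1, 0.5 or 1 µg). Run at 37 °C for 1, 3, 5 and 10 min with inhibitor present to get initial rates V0 (nM/min). Ki taken from Dixon plot. Reactions repeated twice.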

[3] = target: T2, DNA (cytosine-5)-methyltransferase 1 (Homo sapiens, UniProt P26358); assay: Inhibition of DNMT1 in human HeLa cells assessed as 2'-deoxycytosine phosphate level by two-dimensional thin layer chromatography analysis; format: cell-based
T2 sequence (P26358 whole entry): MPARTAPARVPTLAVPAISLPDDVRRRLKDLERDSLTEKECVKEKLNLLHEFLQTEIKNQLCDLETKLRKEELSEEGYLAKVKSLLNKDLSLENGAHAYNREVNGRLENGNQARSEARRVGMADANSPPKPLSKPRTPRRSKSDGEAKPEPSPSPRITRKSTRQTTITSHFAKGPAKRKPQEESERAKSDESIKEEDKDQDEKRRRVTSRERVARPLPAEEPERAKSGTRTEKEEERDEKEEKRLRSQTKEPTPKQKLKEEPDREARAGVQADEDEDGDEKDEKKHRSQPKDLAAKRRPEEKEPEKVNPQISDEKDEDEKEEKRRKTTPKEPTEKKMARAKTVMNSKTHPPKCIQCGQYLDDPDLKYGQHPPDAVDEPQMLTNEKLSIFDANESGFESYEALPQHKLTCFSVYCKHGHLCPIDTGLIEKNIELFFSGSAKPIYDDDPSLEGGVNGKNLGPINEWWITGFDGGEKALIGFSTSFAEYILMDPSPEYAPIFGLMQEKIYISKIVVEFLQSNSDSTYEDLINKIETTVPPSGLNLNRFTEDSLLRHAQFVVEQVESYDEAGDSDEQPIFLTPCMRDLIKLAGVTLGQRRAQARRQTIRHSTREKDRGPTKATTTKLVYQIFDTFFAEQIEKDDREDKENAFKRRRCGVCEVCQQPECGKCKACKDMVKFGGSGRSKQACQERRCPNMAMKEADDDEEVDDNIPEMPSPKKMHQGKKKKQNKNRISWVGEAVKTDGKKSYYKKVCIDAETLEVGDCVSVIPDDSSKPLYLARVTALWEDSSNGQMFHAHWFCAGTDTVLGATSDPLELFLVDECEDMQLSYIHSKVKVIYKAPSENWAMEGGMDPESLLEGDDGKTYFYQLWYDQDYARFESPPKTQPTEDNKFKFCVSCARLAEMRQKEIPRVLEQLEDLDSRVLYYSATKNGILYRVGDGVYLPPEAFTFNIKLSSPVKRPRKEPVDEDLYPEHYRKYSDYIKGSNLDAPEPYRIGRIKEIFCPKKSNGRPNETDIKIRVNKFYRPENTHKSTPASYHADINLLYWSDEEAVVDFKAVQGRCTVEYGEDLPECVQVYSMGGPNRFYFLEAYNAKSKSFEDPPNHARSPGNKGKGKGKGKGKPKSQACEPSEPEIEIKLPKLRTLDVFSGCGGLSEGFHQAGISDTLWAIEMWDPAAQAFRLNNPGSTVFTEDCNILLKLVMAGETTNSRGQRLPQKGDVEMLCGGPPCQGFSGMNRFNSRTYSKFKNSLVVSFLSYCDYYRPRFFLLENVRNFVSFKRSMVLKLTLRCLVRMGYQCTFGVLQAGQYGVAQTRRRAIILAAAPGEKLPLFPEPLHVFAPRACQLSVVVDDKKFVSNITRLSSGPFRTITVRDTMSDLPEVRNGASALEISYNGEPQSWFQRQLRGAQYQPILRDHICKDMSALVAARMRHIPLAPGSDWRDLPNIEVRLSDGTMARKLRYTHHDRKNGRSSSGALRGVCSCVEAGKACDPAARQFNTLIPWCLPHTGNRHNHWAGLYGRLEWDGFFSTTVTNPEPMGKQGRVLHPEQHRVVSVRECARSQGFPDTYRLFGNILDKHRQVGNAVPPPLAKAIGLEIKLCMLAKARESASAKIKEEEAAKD
Method in brief: (§2)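 HeLa (RPMI-1640) and HEK293 (DMEM) cells, medium with 10% FBS, antibiotics and vitamin mix. Seeded at 1.25 × 10⁵ per well and exposed 72 h at 37 °C, 5% CO2 to 1, 10 or 100 µM. DNA digested with micrococcal nuclease and spleen phosphodiesterase, then 5'-labelled with [γ-32P]ATP and T4 polynucleotide kinase. 3'-phosphate removed with nuclease P1. Nucleotides resolved by 2D cellulose TLC. Methylation given as m5C/(m5C+dC+dT) × 100.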

[4] = test system: HEK293; assay: Inhibition of DNA methylation in human HEK293 cells assessed as reduction of 5-methylcytosine level using [gamma-32P]ATP after 72 hrs; format: cell-based; settings: HEK293, 72 h; method in brief: as §2
[5] = test system: HeLa; assay: Inhibition of DNA methylation in human HeLa cells assessed as reduction of 5-methylcytosine level using [gamma-32P]ATP after 72 hrs; format: functional, cell-based; method in brief: as §2
[6] = target: T2, DNA (cytosine-5)-methyltransferase 1; assay: Inhibition of DNMT1 in human HeLa cells assessed as 2'-deoxyguanosine phosphate level by two-dimensional thin layer chromatography analysis; format: cell-based; method in brief: as §2
[7] = target: T2, DNA (cytosine-5)-methyltransferase 1; assay: Inhibition of DNMT1 in human HeLa cells assessed as 2'-deoxyadenosine phosphate level by two-dimensional thin layer chromatography analysis; format: cell-based; settings: in the assay text read “5-methylcytosine level” for “2'-deoxyadenosine phosphate level”; method in brief: as §2
[8] = target: T2, DNA (cytosine-5)-methyltransferase 1; assay: Inhibition of DNMT1 in human HeLa cells assessed as 5-methyl-2'-deoxycytosine phosphate level by two-dimensional thin layer chromatography analysis; format: cell-based; method in brief: as §2
[9] = target: T2, DNA (cytosine-5)-methyltransferase 1; assay: Inhibition of DNMT1 in human HeLa cells assessed as 2'-deoxytymidine phosphate level by two-dimensional thin layer chromatography analysis; format: cell-based; method in brief: as §2
[10] = target: T2, DNA (cytosine-5)-methyltransferase 1; assay: Inhibition of DNMT1 in human HeLa cell nuclear extract assessed as methylated substrate level at 10 uM by ELISA
Method in brief: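 HeLa nuclear extract (cells grown to 80% confluency; protein by Bradford) with hemimethylated DNA substrate, incubated 1 h with or without inhibitor. Methylated product detected by ELISA with anti-5-methylcytosine antibody, colorimetric read-out at 450 nm. Each experiment repeated twice.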

[11] = target: T1, Orphan methyltransferase M.SssI; assay: Non-competitive inhibition of Spiroplasma sp. MQ1 SssI methyltransferase using pUC18 as substrate measured for 10 mins by Dixon plot analysis; method in brief: as §1
[12] = target: T2, DNA (cytosine-5)-methyltransferase 1; assay: Inhibition of DNMT1 in human HeLa cell nuclear extract assessed as methylated substrate level at 100 uM by ELISA
[13] = target: T1, Orphan methyltransferase M.SssI; assay: Inhibition of Spiroplasma sp. MQ1 SssI methyltransferase-mediated DNA cytosine methylation using pUC18 as substrate and [3H]CH3-SAM measured up to 10 mins
Method in brief: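 Tritium-incorporation assay with SssI methyltransferase, pUC18 plasmid (0.1–1 µg) and 2 mM [3H]CH3-SAM. Buffer is 10 mM Tris-HCl pH 7.9, 50 mM NaCl, 10 mM DTT. Sampled at 1, 3, 5 and 10 min at 37 °C to give initial velocity V0. Reactions done twice.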

[14] = target: T2, DNA (cytosine-5)-methyltransferase 1; assay: Inhibition of DNMT1 in human HeLa cell nuclear extract assessed as methylated substrate level by ELISA

Structure (SMILES): CCC/C=N/c1cc[nH]c(=O)n1
- Ki [1]: 800 µM

Structure (SMILES): CC(=O)OCc1c[nH]c(=O)nc1NCc1ccccc1
- Ki [2]: 23 µM

Structure (SMILES): Cc1c[nH]c(=O)nc1NCc1ccccc1
- Ki [2]: 3.6 µM

Structure (SMILES): O=c1nc(NCc2ccco2)ccn1[C@H]1C[C@H](O)[C@@H](CO)O1
- Ki [2]: 170 µM

Structure (SMILES): O=c1nc(NCc2ccccc2)cc[nH]1
- inhibition [3]: Active
- Ki [2]: 10 µM
- IC50 [4]: > 100 µM
- IC50 [5]: 31 µM
- inhibition [6]: Active
- inhibition [7]: Active
- inhibition [8]: Active
- inhibition [9]: Active

Structure (SMILES): Cc1c[nH]c(=O)nc1NCc1ccco1
- Ki [2]: 15 µM
- IC50 [4]: > 100 µM
- IC50 [5]: 88 µM

Structure (SMILES): O=C1N=C(NCc2ccccc2)NCN1
- Ki [2]: 20 µM

Structure (SMILES): CCNc1cc[nH]c(=O)n1
- Ki [1]: 6000 µM

Structure (SMILES): CCCCNCc1c[nH]c(=O)nc1NCc1ccco1
- Ki [2]: 960 µM

Structure (SMILES): O=c1nc(NCc2cccnc2)cc[nH]1
- Ki [2]: 400 µM

Structure (SMILES): O=C(O[C@@H]1Cc2c(O)cc(O)cc2O[C@@H]1c1cc(O)c(O)c(O)c1)c1cc(O)c(O)c(O)c1 [EPIGALOCATECHIN GALLATE]
- Ki [2]: 0.028 µM
- inhibition [10]: 42%

Structure (SMILES): O=c1nc(NCc2ccccc2[N+](=O)[O-])cc[nH]1
- Ki [11]: 6400 µM

Structure (SMILES): Nc1nc[nH]c(=O)n1
- Ki [2]: 5500 µM

Structure (SMILES): O=Cc1cnc(=O)[nH]c1NCc1ccccc1
- Ki [2]: 35 µM

Structure (SMILES): O=c1ncc(CS(=O)(=O)O)c(NCc2ccco2)[nH]1
- Ki [2]: 112 µM

Structure (SMILES): C/C=N/c1cc[nH]c(=O)n1
- Ki [1]: 5600 µM

Structure (SMILES): CC(=O)OCc1c[nH]c(=O)nc1NCc1ccco1
- Ki [2]: 50 µM

Structure (SMILES): O=c1nc(NCc2ccccc2)c(CO)c[nH]1
- Ki [2]: 135 µM

Structure (SMILES): O=c1ncc(CS(=O)(=O)O)c(NCc2ccccc2)[nH]1
- Ki [2]: 33 µM

Structure (SMILES): CCCCNc1ccnc(=O)[nH]1
- Ki [1]: 1000 µM

Structure (SMILES): O=c1nc(NCc2ccc(CO)o2)cc[nH]1
- Ki [2]: 700 µM

Structure (SMILES): O=C(O)[C@H](Cc1c[nH]c2ccccc12)N1C(=O)c2ccccc2C1=O
- Ki [2]: 0.23 µM
- inhibition [12]: 11%

Structure (SMILES): CC/C=N/c1cc[nH]c(=O)n1
- Ki [1]: 3400 µM

Structure (SMILES): Cc1cn([C@H]2C[C@H](O)[C@@H](CO)O2)c(=O)nc1NCc1ccco1
- Ki [2]: 250 µM

Structure (SMILES): Cc1ccc(S(=O)(=O)Nc2cc[nH]c(=O)n2)cc1
- Ki [2]: 550 µM

Structure (SMILES): O=Cc1c[nH]c(=O)nc1NCc1ccco1
- Ki [2]: 83 µM

Structure (SMILES): O=c1nc(NCc2ccco2)cc[nH]1
- Ki [2]: 70 µM

Structure (SMILES): O=C1N=C(NCc2ccco2)NCN1
- inhibition [3]: Active
- Ki [2]: 0.7 µM
- IC50 [4]: 75 µM
- IC50 [5]: 26 µM
- inhibition [6]: Active
- IC50 [13]: 2.73 µM
- inhibition [7]: Active
- inhibition [8]: Active
- IC50 [14]: 22 µM
- inhibition [14]: Dose-dependent effect
- inhibition [10]: 55%
- inhibition [9]: Active

Structure (SMILES): Cc1ccc(CNc2cc[nH]c(=O)n2)cc1
- Ki [2]: 26 µM

Structure (SMILES): O=c1nc(NCc2ccco2)c(CO)c[nH]1
- Ki [2]: 440 µM
